From ChEMBL document CHEMBL4261553 (Medchemcomm, 2017) come the findings set out here.

Assay [1] has as its target 5-hydroxytryptamine receptor 2A (Homo sapiens, UniProt P28223). Put plainly: Displacement of [3H]-ketanserin from human 5-HT2A receptor expressed in CHOK1 cell membranes after 60 mins by microbeta scintillation counting method. It counts as cell-based.
In assay [2] the target is T1, 5-hydroxytryptamine receptor 1A (Homo sapiens, UniProt P08908).
T1 sequence (P08908 whole entry): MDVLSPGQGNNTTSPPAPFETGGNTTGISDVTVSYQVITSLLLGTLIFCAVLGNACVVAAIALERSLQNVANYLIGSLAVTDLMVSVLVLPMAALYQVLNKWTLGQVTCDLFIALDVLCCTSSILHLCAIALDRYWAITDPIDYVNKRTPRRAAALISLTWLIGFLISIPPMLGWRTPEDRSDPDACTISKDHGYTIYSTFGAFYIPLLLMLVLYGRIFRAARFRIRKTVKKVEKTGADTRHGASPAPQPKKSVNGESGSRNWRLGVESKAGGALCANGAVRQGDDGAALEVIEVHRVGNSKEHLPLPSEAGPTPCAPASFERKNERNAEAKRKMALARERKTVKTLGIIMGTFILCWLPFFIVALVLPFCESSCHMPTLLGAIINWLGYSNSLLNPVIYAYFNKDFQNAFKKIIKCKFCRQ
Description: Displacement of [3H]-8-OH-DPAT from human 5-HT1A receptor expressed in CHOK1 cell membranes after 60 mins by microbeta scintillation counting method. The method in brief:
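Membranes from CHO-K1 cells stably expressing human receptor, 10 µg protein/well, in 50 mM Tris pH 7.4 with 10 mM MgSO4, 0.5 mM EDTA, 0.1% ascorbic acid. Compounds at 6 concentrations, 10^-10 to 10^-5 M final, in duplicate; 27 °C. GF/C filtration, cold Tris washes. Ki by one-site fit and Cheng–Prusoff.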

Chain of 5-hydroxytryptamine receptor 2A (P28223 whole entry): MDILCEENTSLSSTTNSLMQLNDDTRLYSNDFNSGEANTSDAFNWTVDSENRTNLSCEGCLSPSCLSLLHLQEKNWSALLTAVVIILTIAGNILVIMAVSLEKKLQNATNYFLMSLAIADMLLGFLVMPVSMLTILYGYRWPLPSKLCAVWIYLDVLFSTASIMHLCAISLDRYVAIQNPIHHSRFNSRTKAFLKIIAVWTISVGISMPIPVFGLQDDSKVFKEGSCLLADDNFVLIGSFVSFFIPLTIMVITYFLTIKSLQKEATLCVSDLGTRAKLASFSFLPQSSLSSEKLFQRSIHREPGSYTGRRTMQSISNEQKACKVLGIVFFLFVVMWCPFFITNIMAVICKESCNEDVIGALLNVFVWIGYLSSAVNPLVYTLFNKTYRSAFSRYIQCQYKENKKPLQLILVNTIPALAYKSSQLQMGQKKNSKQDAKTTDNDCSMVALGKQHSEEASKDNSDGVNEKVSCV

As for `CC(=O)c1c(C)cc2oc(=O)cc(C)c2c1OCCCN1CCN(c2ccccc2F)CC1`, the figures for the Ki in assay [1] and in assay [2] were 28 nM and 0.3 nM, respectively.
Regarding `Cc1cc(OCCCCN2CCN(c3ccc(Cl)cc3)CC2)c2c(C)cc(=O)oc2c1`, the Ki was found to be 465 nM in assay [1] and 60 nM in assay [2].
`COc1cccc(N2CCN(CCCCOc3cc(C)cc4oc(=O)cc(C)c34)CC2)c1`: the Ki in assay [1] was found to be 184 nM; in assay [2] it was 1 nM.
As for `Cc1cc(OCCCN2CCOCC2)c2c(C)cc(=O)oc2c1`, the Ki in assay [1] is above 10000 nM; in assay [2], 1300 nM.
For `CC(=O)c1c(C)cc2oc(=O)cc(C)c2c1OCCCN1CCN(c2ccccc2C#N)CC1` the same measures were 64 nM and 0.3 nM.
As to `Cc1cc(OCCCN2CCN(c3cccc(Cl)c3Cl)CC2)c2c(C)cc(=O)oc2c1`, the Ki in assay [1] was 42 nM; in assay [2] it was 4 nM.
For `COc1cccc(N2CCN(CCCOc3c(C(C)=O)c(C)cc4oc(=O)cc(C)c34)CC2)c1` the same measures were 48 nM and 0.4 nM.
As for `CC(=O)c1c(C)cc2oc(=O)cc(C)c2c1OCCCCN1CCOCC1`, the Ki in assay [1] came to 4460 nM; in assay [2], 250 nM.
In the same order, the values of `Cc1cc(OCCCCN2CCN(c3ccncc3)CC2)c2c(C)cc(=O)oc2c1` are above 5000 nM and 389 nM.
With `Cc1cc(OCCCN2CCN(c3cnccn3)CC2)c2c(C)cc(=O)oc2c1`, the inhibitory constant (Ki) in assay [1] was 4570 nM; in assay [2], 186 nM.
In the same order, the values of `Cc1cc(OCCCN2CCN(c3ccc([N+](=O)[O-])cc3)CC2)c2c(C)cc(=O)oc2c1` are above 10000 nM and 1210 nM.
In the same order, the values of `CC(=O)c1c(C)cc2oc(=O)cc(C)c2c1OCCCN1CCN(c2ccc([N+](=O)[O-])cc2)CC1` are 286 nM and 159 nM.
In the case of `COc1cccc(N2CCN(CCCCOc3c(C(C)=O)c(C)cc4oc(=O)cc(C)c34)CC2)c1`, the Ki in assay [1] was found to be 520 nM; in assay [2] it was 15 nM.
Turning to `CC(=O)c1c(C)cc2oc(=O)cc(C)c2c1OCCCCN1CCN(c2ccc(Cl)cc2)CC1`, the Ki was 1.7 nM in assay [1] and 7 nM in assay [2].
For `Cc1cc(OCCCCN2CCN(c3cccc(Cl)c3Cl)CC2)c2c(C)cc(=O)oc2c1` the same measures were 167 nM and 8 nM.
Turning to `CC(=O)c1c(C)cc2oc(=O)cc(C)c2c1OCCCCN1CCN(c2ccncc2)CC1`, the results for the Ki in assay [1] and in assay [2] were 1590 nM and 308 nM, respectively.
For `Cc1cc(OCCCCN2CCOCC2)c2c(C)cc(=O)oc2c1` the same measures were above 10000 nM and 3500 nM.
In the case of `COc1cccc(N2CCN(CCCOc3cc(C)cc4oc(=O)cc(C)c34)CC2)c1`, the Ki in assay [1] was determined as 106 nM; in assay [2], 6 nM.
Consider `CC(=O)c1c(C)cc2oc(=O)cc(C)c2c1OCCCN1CCN(c2cccc(Cl)c2Cl)CC1`, for which the results for the Ki in assay [1] and in assay [2] were 66 nM and 0.4 nM, respectively.
Take `CC(=O)c1c(C)cc2oc(=O)cc(C)c2c1OCCCCN1CCN(c2ccccc2F)CC1`: the Ki in assay [1] came to 9 nM; in assay [2], 0.7 nM.
Consider `CC(=O)c1c(C)cc2oc(=O)cc(C)c2c1OCCCN1CCN(c2cnccn2)CC1`, for which the figures for the Ki in assay [1] and in assay [2] were 3000 nM and 11 nM, respectively.
Regarding `Cc1cc(OCCCCN2CCN(c3cnccn3)CC2)c2c(C)cc(=O)oc2c1`, the Ki in assay [1] is 2300 nM; in assay [2] it was 6.7 nM.
In the same order, the values of `CC(=O)c1c(C)cc2oc(=O)cc(C)c2c1OCCCN1CCN(c2ccncc2)CC1` are above 10000 nM and 154 nM.
For `Cc1cc(OCCCN2CCN(c3ccccc3C#N)CC2)c2c(C)cc(=O)oc2c1` the same measures were 200 nM and 3 nM.
For `CC(=O)c1c(C)cc2oc(=O)cc(C)c2c1OCCCCN1CCN(c2cnccn2)CC1` the same measures were 2500 nM and 4.8 nM.
On to `CC(=O)c1c(C)cc2oc(=O)cc(C)c2c1OCCCCN1CCN(c2ccc([N+](=O)[O-])cc2)CC1`, for which the Ki in assay [1] turned out to be 46 nM; in assay [2], 33 nM.
For `Cc1cc(OCCCCN2CCN(c3ccccc3C#N)CC2)c2c(C)cc(=O)oc2c1` the same measures were 112 nM and 1.5 nM.
As to `Cc1cc(OCCCCN2CCN(c3ccccc3F)CC2)c2c(C)cc(=O)oc2c1`, the Ki amounted to 120 nM in assay [1] and 1.7 nM in assay [2].
Regarding `Cc1cc(OCCCCN2CCN(c3ccc([N+](=O)[O-])cc3)CC2)c2c(C)cc(=O)oc2c1`, the Ki in assay [1] was above 10000 nM; in assay [2], 809 nM.
Turning to `CC(=O)c1c(C)cc2oc(=O)cc(C)c2c1OCCCCN1CCN(c2cccc(Cl)c2Cl)CC1`, the Ki in assay [1] is 2650 nM; in assay [2] it was 250 nM.
For `Cc1cc(OCCCN2CCN(c3ccccc3F)CC2)c2c(C)cc(=O)oc2c1` the same measures were 55 nM and 3 nM.
Consider `Cc1cc(OCCCN2CCN(c3ccc(Cl)cc3)CC2)c2c(C)cc(=O)oc2c1`, for which the values for the Ki in assay [1] and in assay [2] were 70 nM and 161 nM, respectively.
On to `CC(=O)c1c(C)cc2oc(=O)cc(C)c2c1OCCCN1CCOCC1`, for which the values for the inhibitory constant (Ki) in assay [1] and in assay [2] were above 10000 nM and 850 nM, respectively.
In the same order, the values of `CC(=O)c1c(C)cc2oc(=O)cc(C)c2c1OCCCN1CCN(c2ccc(Cl)cc2)CC1` are 4 nM and 1.2 nM.
For `Cc1cc(OCCCN2CCN(c3ccncc3)CC2)c2c(C)cc(=O)oc2c1`, the Ki in assay [1] is above 5000 nM; in assay [2], 450 nM.
